Source: article PMC10935467 (Acta Pharmaceutica Sinica. B, 2023)
Where a SMILES comes first, the peptide text is derived from it. Where no end group is shown, it is not given here. [ ]: non-standard residue; d: D form.

Columns and labels:
human LAG-3/FGL1 = target: T1, human LAG-3/FGL1 (Homo sapiens, UniProt P18627); assay: Blocking assay of hLAG-3/hFGL1 interaction on CHO-K1-hLAG-3 cells; type: binding; settings: 100 μmol/L, n = 3, compared with LFP-D1
T1 sequence (P18627 23-525): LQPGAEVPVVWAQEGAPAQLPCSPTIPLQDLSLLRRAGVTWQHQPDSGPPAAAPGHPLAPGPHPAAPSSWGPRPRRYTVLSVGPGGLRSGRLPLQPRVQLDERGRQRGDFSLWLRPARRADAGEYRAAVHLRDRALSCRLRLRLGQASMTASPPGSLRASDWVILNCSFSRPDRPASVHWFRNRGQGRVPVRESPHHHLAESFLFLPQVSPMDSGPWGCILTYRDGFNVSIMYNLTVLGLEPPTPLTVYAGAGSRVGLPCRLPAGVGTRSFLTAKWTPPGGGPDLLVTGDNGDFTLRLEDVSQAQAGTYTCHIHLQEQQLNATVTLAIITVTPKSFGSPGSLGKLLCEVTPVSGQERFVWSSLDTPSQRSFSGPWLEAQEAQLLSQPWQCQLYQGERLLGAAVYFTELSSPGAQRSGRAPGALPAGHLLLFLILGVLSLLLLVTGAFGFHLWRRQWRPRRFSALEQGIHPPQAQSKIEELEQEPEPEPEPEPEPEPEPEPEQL
Summary of the method: (§1)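 Cells stably expressing human (CHO-K1-hLAG-3) or mouse (CHO-K1-mLAG-3) LAG-3 are pre-incubated with test peptide at graded concentrations for 30 min at 4 °C. Recombinant FGL1-Fc of the matching species is then added for 30 min at 4 °C, followed by PE anti-human IgG1 (anti-Fc). MFI is read by flow cytometry. Blocking % = (MFI no-peptide control − MFI peptide)/MFI no-peptide control × 100. Cells given only anti-Fc-PE serve as background. IC50 is taken from dose–response curves.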

[1] = In vivo toxicity analysis in MC38 tumor-bearing mice; set-up: species or system mouse
[2] = test system: MC38 tumors in C57BL/6 mice; assay: MC38 tumor model, LFOP alone or combined with radiotherapy; type: in vivo, mouse
Summary of the method: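 In MC38 tumor-bearing C57BL/6 mice, tumors of about 100 mm3 receive local 20 Gy irradiation. Test peptide at 5.8 mg/kg is given starting the same day, with or without irradiation; saline and RT-alone groups are included. Tumor volume (½ × length × width × height) and body weight are recorded every two days for 14 days, and tumors are weighed at the end. n = 5.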

[3] = test system: H22 tumors in BALB/c mice; assay: H22 tumor model; type: in vivo, mouse; settings: daily for 14 days, LFP-D1 3 mg/kg, LFOP 5.8 mg/kg, n = 5
Summary of the method: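 H22 cells (2 × 10^6) are injected subcutaneously into the right flank of six-week-old female BALB/c mice. Dosing is daily once tumors reach about 50 mm3: 3 mg/kg, 2.5 mg/kg, both combined, or 5.8 mg/kg of the fused peptide (equimolar to 3 mg/kg). Tumor volume (½ × length × width × height) and body weight are recorded every two days over 14 days of treatment.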

hPD-1/hPD-L1 = hPD-1/hPD-L1 (Homo sapiens, UniProt Q9NZQ7); assay: Blocking assay of hPD-1/hPD-L1 interaction; type: binding; settings: 100 μmol/L, n = 3, compared with OPBP-1(8–12)
Sequence of hPD-1/hPD-L1 (Q9NZQ7 19-239 limits assumed): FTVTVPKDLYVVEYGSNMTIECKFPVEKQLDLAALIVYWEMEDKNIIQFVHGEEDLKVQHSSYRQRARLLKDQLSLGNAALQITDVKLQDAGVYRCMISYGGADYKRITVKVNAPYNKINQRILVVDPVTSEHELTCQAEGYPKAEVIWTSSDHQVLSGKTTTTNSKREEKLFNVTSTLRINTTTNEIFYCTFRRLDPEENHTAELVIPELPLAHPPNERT

Human LAG-3-His protein = target: T2, Human LAG-3-His protein (Homo sapiens, UniProt P18627); assay: MST binding affinity to hLAG-3
T2 sequence (P18627 23-525): T1 sequence (P18627 23-525)
Summary of the method: (§2)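 His-tagged LAG-3 (human or mouse) is labeled with RED-tris-NTA 2nd-generation dye. Test peptide is serially diluted in PBST (0.05% Tween-20) and mixed with an equal volume of labeled protein at room temperature for 5 min. Samples are loaded into capillaries for microscale thermophoresis, and KD is fitted from the dose–response curves.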

mouse LAG-3/FGL1 = target: T3, mouse LAG-3/FGL1 (Mus musculus, UniProt Q61790); assay: Blocking assay of mLAG-3/mFGL1 interaction on CHO-K1-mLAG-3 cells; type: binding
T3 sequence (Q61790 24-521): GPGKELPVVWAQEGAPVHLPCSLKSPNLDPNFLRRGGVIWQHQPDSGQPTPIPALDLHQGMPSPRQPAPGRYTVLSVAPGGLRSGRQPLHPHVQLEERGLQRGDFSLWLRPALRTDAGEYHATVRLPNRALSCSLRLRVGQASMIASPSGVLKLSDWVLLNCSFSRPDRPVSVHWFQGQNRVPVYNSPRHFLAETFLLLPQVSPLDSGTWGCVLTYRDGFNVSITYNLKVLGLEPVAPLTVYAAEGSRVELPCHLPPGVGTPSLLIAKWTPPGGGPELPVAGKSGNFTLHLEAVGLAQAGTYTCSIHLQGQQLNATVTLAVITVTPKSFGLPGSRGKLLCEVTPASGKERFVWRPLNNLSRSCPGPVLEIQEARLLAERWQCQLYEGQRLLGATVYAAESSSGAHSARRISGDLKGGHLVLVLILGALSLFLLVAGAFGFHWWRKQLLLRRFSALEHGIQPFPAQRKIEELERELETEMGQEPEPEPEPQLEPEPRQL
Summary of the method: as §1

mouse LAG-3-His protein = target: T4, mouse LAG-3-His protein (Mus musculus, UniProt Q61790); assay: MST binding affinity to mLAG-3
T4 sequence (Q61790 24-521): T3 sequence (Q61790 24-521)
Summary of the method: as §2

[4] = LFP-D1 treatment vs normal saline, n = 5

Compound	Blocking efficacy on hLAG-3/hFGL1 interaction (human LAG-3/FGL1)	Histopathology of major organs (H&E staining) ([1]; heart, liver, spleen, lung, kidney after treatment with LFOP, RT or both)	Body weight of the mice among groups at ultimate time ([1]; normal saline, RT 20 Gy, LFOP 5.8 mg/kg, LFOP + RT, 14 days, n = 5)	ALT and AST levels in serum ([1]; normal saline, RT 20 Gy, LFOP 5.8 mg/kg, LFOP + RT, n = 5)	Tumor progression of MC38 tumors ([2]; LFOP 5.8 mg/kg alone, 14 days, n = 5)	Tumor growth of MC38 tumors ([2]; LFOP 5.8 mg/kg combined with RT (local 20 Gy), 14 days, n = 5)	Tregs after treatment ([2]; treatment with LFOP, data not shown)	Tumor growth in H22 tumor model [3]	Blocking efficacy on hPD-1/hPD-L1 interaction (hPD-1/hPD-L1)	Kd (Human LAG-3-His protein)	Liver index ([1]; LFP-D1 treatment vs normal saline, liver weight (mg) to body weight (g), n = 5)	ALT level in mice serum [1, 4]	AST level in mice serum [1, 4]	IC50 (mouse LAG-3/FGL1)	Kd (mouse LAG-3-His protein)
CSCC[C@@H](N)C(=O)N[C@@H](Cc1c[nH]cn1)C(=O)N[C@@H](CCCNC(=N)N)C(=O)N1CCC[C@H]1C(=O)N1CCC[C@H]1C(=O)N[C@@H](CO)C(=O)N[C@@H](C(=O)NCC(=O)N[C@@H](CO)C(=O)N[C@H](CCCNC(=N)N)C(=O)N[C@@H](C(=O)N[C@H](Cc1ccc(O)cc1)C(=O)N[C@H](CO)C(=O)N[C@H](Cc1ccccc1)C(=O)O)C(C)C)[C@H](C)O [LFOP] (H-[dM]HRPPS[dT]GS[dR][dV][dY][dS][dF]-OH; N-terminus and C-terminus assumed)	in line with its parental peptide	no abnormalities	no significant differences	indiscriminate	slowed tumor progression	effectively controlled tumor growth even partial regression	decreased	significantly inhibited the tumor growth	in line with its parental peptide						
CSCC[C@@H](N)C(=O)N[C@@H](Cc1c[nH]cn1)C(=O)N[C@@H](CCCNC(=N)N)C(=O)N1CCC[C@H]1C(=O)N1CCC[C@H]1C(=O)N[C@@H](CO)C(=O)N[C@@H](C(=O)O)[C@H](C)O [LFP-D1] (H-[dM]HRPPS[dT]-OH)										15.7 ± 6.7 µM	no significant difference	no significant difference	no significant difference	17.5 ± 2.2 µM	10.9 ± 3.3 µM
MHRPPST [LFP-6]										16.1 ± 5.5 µM				47.2 ± 2.2 µM	14.6 ± 3.3 µM
